For 56 compounds, IC50 results are on record in ChEMBL document CHEMBL4270613, “Design, synthesis, biological evaluation and structure-activity relationship of sophoridine derivatives bearing pyrrole or indole scaffold as potential antitumor agents” (Eur J Med Chem, 2018).

For the assay, the system named is HepG2. As to the kind of experiment: Antiproliferative activity against human HepG2 cells after 48 hrs by MTT assay. Type of assay: functional, cell-based. The note with it: HepG2, 48 h. The method in brief: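 HepG2 exposed to compounds for 48 h; MTT readout; camptothecin positive control; IC50 calculated; mean ± SD of three independent experiments, each in triplicate.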
For orientation: Tetrazolium dyes change colour on reduction, which living cells bring about.
Take `O=C1/C(=C/c2cccn2Cc2ccccc2Cl)CC[C@@H]2[C@H]3CCCN4CCC[C@H](CN12)[C@@H]34`: half-maximal inhibition (IC50) was put at 17.4 µM. This counts as double-digit micromolar.
As for `O=C1/C(=C/c2cccn2Cc2ccccc2Br)CC[C@@H]2[C@H]3CCCN4CCC[C@H](CN12)[C@@H]34`, the figure is 13.5 µM.
As for `O=C1/C(=C/c2cn(Cc3ccc(OCc4ccc(F)cc4)cc3)c3ccccc23)CC[C@@H]2[C@H]3CCCN4CCC[C@H](CN12)[C@@H]34`, the figure is 4.83 µM; as for `O=C1/C(=C/c2cn(Cc3ccc(OCc4ccccc4)cc3)c3ccccc23)CC[C@@H]2[C@H]3CCCN4CCC[C@@H](CN12)[C@@H]34`, 9.96 µM; as for `O=C1/C(=C/c2cn(Cc3ccc(OCc4ccc(Cl)cc4)cc3)c3ccccc23)CC[C@@H]2[C@H]3CCCN4CCC[C@H](CN12)[C@@H]34`, 6.17 µM.
As for `O=C1/C(=C/c2ccc3c(ccn3Cc3ccc(OCc4ccccc4)cc3)c2)CC[C@@H]2[C@H]3CCCN4CCC[C@H](CN12)[C@@H]34`, the figure is 7.25 µM.
As for `O=C1/C(=C/c2cccn2Cc2ccc(OCc3ccccc3)cc2)CC[C@@H]2[C@H]3CCCN4CCC[C@H](CN12)[C@@H]34`, the half-maximal inhibitory concentration (IC50) (usually the concentration at which inhibition is half-maximal) amounted to 7.22 µM.
As for `O=C1/C(=C/c2cccn2Cc2ccc(Br)cc2)CC[C@@H]2[C@H]3CCCN4CCC[C@H](CN12)[C@@H]34`, the figure is 12.6 µM.
As for `c1ccc(COc2ccc(Cn3ccc4ccccc43)cc2)cc1`, the figure is more than 50 µM.
As to `O=C1/C(=C/c2cccn2Cc2ccc3ccccc3c2)CC[C@@H]2[C@H]3CCCN4CCC[C@H](CN12)[C@@H]34`, the IC50 is 16.1 µM.
As for `COc1cc(Cn2cccc2/C=C2\CC[C@@H]3[C@H]4CCCN5CCC[C@H](CN3C2=O)[C@@H]45)cc(OC)c1`, the figure is 21.2 µM; as for `COc1ccc(Br)c(Cn2cccc2/C=C2\CC[C@@H]3[C@H]4CCCN5CCC[C@H](CN3C2=O)[C@@H]45)c1`, 9.66 µM; as for `Cn1cccc1/C=C1\CC[C@@H]2[C@H]3CCCN4CCC[C@H](CN2C1=O)[C@@H]34`, more than 100 µM.
As for `O=C1/C(=C/c2cccn2Cc2ccc(F)cc2)CC[C@@H]2[C@H]3CCCN4CCC[C@H](CN12)[C@@H]34`, the figure is 29.4 µM; as for `O=C1/C(=C/c2cccn2Cc2ccc(OC(F)(F)F)cc2)CC[C@@H]2[C@H]3CCCN4CCC[C@H](CN12)[C@@H]34`, 26.5 µM; as for `O=C1/C(=C/c2cccc3c2ccn3Cc2ccc(OCc3ccccc3)cc2)CC[C@@H]2[C@H]3CCCN4CCC[C@H](CN12)[C@@H]34`, 15.2 µM.
As for `O=C1/C(=C/c2cn(Cc3ccc(OCc4ccc(OC(F)(F)F)cc4)cc3)c3ccccc23)CC[C@@H]2[C@H]3CCCN4CCC[C@H](CN12)[C@@H]34`, the figure is 6.01 µM.
Compound `O=C1/C(=C/c2cccn2Cc2ccc(Cl)cc2)CC[C@@H]2[C@H]3CCCN4CCC[C@H](CN12)[C@@H]34` returned an IC50 of 13.5 µM.
As for `O=C1/C(=C/c2cn(Cc3ccc(OCc4ccccc4)cc3)c3ccccc23)CC[C@@H]2[C@H]3CCCN4CCC[C@H](CN12)[C@@H]34`, the figure is 3.08 µM.
As for `Cc1ccc(Cn2cccc2/C=C2\CC[C@@H]3[C@H]4CCCN5CCC[C@H](CN3C2=O)[C@@H]45)cc1`, the figure is 17.3 µM; as for `CC(C)(C)c1ccc(Cn2cccc2/C=C2\CC[C@@H]3[C@H]4CCCN5CCC[C@H](CN3C2=O)[C@@H]45)cc1`, 13.6 µM.
As for `COc1cccc(Cn2cc(/C=C3\CC[C@@H]4[C@H]5CCCN6CCC[C@H](CN4C3=O)[C@@H]56)c3ccccc32)c1`, the figure is 8.14 µM; as for `COc1ccc2c(c1)c(/C=C1\CC[C@@H]3[C@H]4CCCN5CCC[C@H](CN3C1=O)[C@@H]45)cn2Cc1ccc(OCc2ccc(C(C)(C)C)cc2)cc1`, 5.86 µM.
Regarding `COc1ccc2c(c1)c(/C=C1\CC[C@@H]3[C@H]4CCCN5CCC[C@H](CN3C1=O)[C@@H]45)cn2Cc1ccc(OCc2ccc(Br)cc2)cc1`, it took 6.31 µM to reach half-maximal inhibition (IC50).
Compound `O=C1/C(=C/c2cn(Cc3ccc(OCc4ccccc4)cc3)c3cc(Cl)ccc23)CC[C@@H]2[C@H]3CCCN4CCC[C@H](CN12)[C@@H]34` yielded an IC50 of 14.3 µM.
`CC(C)(C)c1ccc(Cn2cc(/C=C3\CC[C@@H]4[C@H]5CCCN6CCC[C@H](CN4C3=O)[C@@H]56)c3ccccc32)cc1` came in with an IC50 of 4.57 µM. Compared with the last compound, the IC50 is about 3.1-fold lower.
In turn, `Cc1ccc(Cn2cc(/C=C3\CC[C@@H]4[C@H]5CCCN6CCC[C@H](CN4C3=O)[C@@H]56)c3ccccc32)cc1` returned an IC50 of 9.39 µM.
For the compound `CC(C)(C)c1ccc(COc2ccc(Cn3cc(/C=C4\CC[C@@H]5[C@H]6CCCN7CCC[C@H](CN5C4=O)[C@@H]67)c4ccccc43)cc2)cc1`, the IC50 was found to be 6.07 µM.
Regarding `COc1ccc2c(c1)c(/C=C1\CC[C@@H]3[C@H]4CCCN5CCC[C@H](CN3C1=O)[C@@H]45)cn2Cc1ccc(OCc2ccc(F)cc2)cc1`, the IC50 was determined as 3.12 µM.
As for `O=C1/C(=C/c2cn(Cc3ccccc3Cl)c3ccccc23)CC[C@@H]2[C@H]3CCCN4CCC[C@H](CN12)[C@@H]34`, the figure is 9.05 µM; as for `Cc1cccc(Cn2cc(/C=C3\CC[C@@H]4[C@H]5CCCN6CCC[C@H](CN4C3=O)[C@@H]56)c3ccccc32)c1`, 8.27 µM; as for `O=C1/C(=C/c2cn(Cc3ccc(Br)cc3)c3ccccc23)CC[C@@H]2[C@H]3CCCN4CCC[C@H](CN12)[C@@H]34`, 5.94 µM.
As for `COc1cc(Cn2cc(/C=C3\CC[C@@H]4[C@H]5CCCN6CCC[C@H](CN4C3=O)[C@@H]56)c3ccccc32)cc(OC)c1`, the figure is 6.88 µM; as for `O=C1/C(=C/c2cn(Cc3ccc(Cl)cc3)c3ccccc23)CC[C@@H]2[C@H]3CCCN4CCC[C@H](CN12)[C@@H]34`, 6.59 µM.
As for `Cc1cc(C)cc(Cn2cc(/C=C3\CC[C@@H]4[C@H]5CCCN6CCC[C@H](CN4C3=O)[C@@H]56)c3ccccc32)c1`, the figure is 4.56 µM.
On to `COc1ccc2c(c1)c(/C=C1\CC[C@@H]3[C@H]4CCCN5CCC[C@H](CN3C1=O)[C@@H]45)cn2Cc1ccc(OCc2ccc(Cl)cc2)cc1`, for which the IC50 worked out at 3.97 µM.
As for `Cc1ccccc1Cn1cccc1/C=C1\CC[C@@H]2[C@H]3CCCN4CCC[C@H](CN2C1=O)[C@@H]34`, the figure is 25.3 µM; as for `COc1cccc(Cn2cccc2/C=C2\CC[C@@H]3[C@H]4CCCN5CCC[C@H](CN3C2=O)[C@@H]45)c1`, 17.2 µM; as for `O=C1/C(=C/c2cn(Cc3ccccc3Br)c3ccccc23)CC[C@@H]2[C@H]3CCCN4CCC[C@H](CN12)[C@@H]34`, 15.4 µM.
As for `O=C1/C(=C/c2cn(Cc3ccc(OC(F)(F)F)cc3)c3ccccc23)CC[C@@H]2[C@H]3CCCN4CCC[C@H](CN12)[C@@H]34`, the figure is 8.73 µM; as for `O=C1/C(=C/c2cn(Cc3ccccc3)c3ccccc23)CC[C@@H]2[C@H]3CCCN4CCC[C@H](CN12)[C@@H]34`, 6.95 µM; as for `COc1ccc2c(ccn2Cc2ccc(OCc3ccccc3)cc2)c1`, more than 50 µM.
As for `Cc1cccc(Cn2cccc2/C=C2\CC[C@@H]3[C@H]4CCCN5CCC[C@H](CN3C2=O)[C@@H]45)c1`, the figure is 18.1 µM; as for `COc1ccc(Cn2cc(/C=C3\CC[C@@H]4[C@H]5CCCN6CCC[C@H](CN4C3=O)[C@@H]56)c3ccccc32)cc1`, 8.23 µM; as for `COc1ccc(Br)c(Cn2cc(/C=C3\CC[C@@H]4[C@H]5CCCN6CCC[C@H](CN4C3=O)[C@@H]56)c3ccccc32)c1`, 4.16 µM.
As to `Cc1ccccc1Cn1cc(/C=C2\CC[C@@H]3[C@H]4CCCN5CCC[C@H](CN3C2=O)[C@@H]45)c2ccccc21`, 16.3 µM corresponded to half-maximal inhibition (IC50).
As for `COc1ccc2c(c1)c(/C=C1\CC[C@@H]3[C@H]4CCCN5CCC[C@H](CN3C1=O)[C@@H]45)cn2Cc1ccc(OCc2ccc(C)cc2)cc1`, the figure is 4.18 µM; as for `O=C1/C(=C/c2cccn2Cc2ccccc2)CC[C@@H]2[C@H]3CCCN4CCC[C@H](CN12)[C@@H]34`, 10.9 µM.
As for `O=C1/C(=C/c2cn(Cc3ccc4ccccc4c3)c3ccccc23)CC[C@@H]2[C@H]3CCCN4CCC[C@H](CN12)[C@@H]34`, the figure is 12.8 µM; as for `Cc1ccc(COc2ccc(Cn3cc(/C=C4\CC[C@@H]5[C@H]6CCCN7CCC[C@H](CN5C4=O)[C@@H]67)c4ccccc43)cc2)cc1`, 5.32 µM.
As for `O=C1/C(=C/c2cn(Cc3cccc(Br)c3)c3ccccc23)CC[C@@H]2[C@H]3CCCN4CCC[C@H](CN12)[C@@H]34`, the figure is 8.62 µM; as for `Cc1ccc2c(c1)c(/C=C1\CC[C@@H]3[C@H]4CCCN5CCC[C@H](CN3C1=O)[C@@H]45)cn2Cc1ccc(OCc2ccccc2)cc1`, 7.71 µM; as for `O=C1/C(=C/c2cccn2Cc2cccc(Cl)c2)CC[C@@H]2[C@H]3CCCN4CCC[C@H](CN12)[C@@H]34`, 16.6 µM.
The compound `Cc1cc(C)cc(Cn2cccc2/C=C2\CC[C@@H]3[C@H]4CCCN5CCC[C@H](CN3C2=O)[C@@H]45)c1` displayed an IC50 of 14.8 µM.
As for `CC(C)(C)c1cc(Cn2cccc2/C=C2\CC[C@@H]3[C@H]4CCCN5CCC[C@H](CN3C2=O)[C@@H]45)cc(C(C)(C)C)c1`, the figure is 18.1 µM.
In turn, `O=C1/C(=C/c2cn(Cc3ccc(OCc4ccc(Br)cc4)cc3)c3ccccc23)CC[C@@H]2[C@H]3CCCN4CCC[C@H](CN12)[C@@H]34` yielded an IC50 of 10.1 µM.
